Three molecules from ChEMBL document CHEMBL2311329, “Synthesis and biological evaluation of a folate-targeted rhaponticin conjugate” (Bioorg Med Chem, 2013) can be followed below.

pIC50: −log10 of the molar value. Active and inactive are the calls of the source.

One series has as its system M109. Briefly: In vivo antitumor activity against FR-positive mouse M109 cells implanted in Balb/c mouse assessed as decrease in tumor volume at 2 umol/kg, iv treated 33 days after implantation for TIW 3 week schedule. The class given is functional, organism-based.
In another series the test system is Mus musculus. In words: Toxicity in FR-positive human KB cells implanted Balb/c mouse assessed as gross toxicity at 2 umol/kg, iv TIW 2 week schedule. As to conditions: in vivo, 336 h. The class given is organism-based. In short, it runs like this: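 Female Balb/c mice, 6–7 weeks old, on folate-free diet. 1 × 10^6 KB cells injected into the dorsal subcutis. Dosing began at tumor volumes of 50–110 mm³: 2 µmol/kg iv, three times a week for 2 weeks, alone or with 40-fold excess FA; PBS for controls. Caliper volumes (0.5 × L × W²) every 2–3 days; body weight followed. n = 5 per cohort.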

The subject of the next series is KB. In words: Antitumor activity against FR-positive human KB cells assessed as decrease in cell viability measured after 48 hrs by MTT proliferation assay. The class given is functional, cell-based. In short, it runs like this: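 Cells kept in folate-free RPMI with 10% heat-inactivated FCS. Seeded at 1.0 × 10^4 cells/well and left to adhere overnight. Medium then replaced with drug at 0.1–500 nM, with or without 0.01 mM FA competitor, for 48 h at 37 °C. MTT added for 3 h, formazan dissolved in DMSO, A570 read against a no-MTT baseline. Viability given as % of control; 5 repeats.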
A general note: Tetrazolium dyes change colour on reduction, which living cells bring about.

Series [1] can be described thus: Half life in human serum at 37 degC. The class given is ADME, cell-free. In outline:
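Compound added to human serum at a final 200 µM and held at 37 °C in a water bath for up to 24 h. Samples taken at 1–3, 5, 8, 12, 18 and 24 h (n = 3). Compound recovered by solid-phase extraction after adding 6 M guanidine (pH 7.4), then measured by HPLC as % recovery.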

Regarding `COc1ccc(/C=C/c2cc(O)cc(O[C@@H]3O[C@H](CO)[C@@H](O)[C@H](O)[C@H]3O)c2)cc1O` [RHAPONTIN], the inhibition result in the series with M109 was “Active”. Also, the Activity result with Mus musculus is on record as “Toxic”. For the same molecule, the pIC50 with KB was 7.47. Moreover, the half-life in series [1] is 3.5 h.

As to `COc1ccc(/C=C/c2cc(O)cc(O[C@@H]3O[C@H](CN)[C@@H](O)[C@H](O)[C@H]3O)c2)cc1O`, the inhibition result with KB was “Active”.

`COc1ccc(/C=C/c2cc(O)cc(O[C@@H]3O[C@H](CNC(=O)OCCSSc4ccccn4)[C@@H](O)[C@H](O)[C@H]3O)c2)cc1O`: the inhibition result with KB is “Active”.

As usually defined, the pIC50 is the IC50 on a negative log10 scale, so that one unit is a factor of ten. Usually half-life stands for the time needed for the level to fall by half in the phase considered. A high value points to slow loss.
